Only some compounds are listed: those with a hit (about 2.4% of all), similar ones and a draw of the others.
GASC-1 inh – blocks human GASC-1 demethylase activity; AID 2099; Q9H3R0; 0.069% of 330,000 active; GST-JMJD2C(1-420) H3K9me3 demethylation, DELFIA europium; inhibition, % at 2.35 µM;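 active means more than half of a compound's replicate wells show inhibition beyond 50%, single wells judged on their own value; inconclusive means some, but no more than half, of replicates pass 50% inhibition; inactive means no replicate passes 50% inhibition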;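 further: signal counts dimethyl H3K9 product captured on neutravidin plate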
Target sequence (Q9H3R0 1-420 limits assumed): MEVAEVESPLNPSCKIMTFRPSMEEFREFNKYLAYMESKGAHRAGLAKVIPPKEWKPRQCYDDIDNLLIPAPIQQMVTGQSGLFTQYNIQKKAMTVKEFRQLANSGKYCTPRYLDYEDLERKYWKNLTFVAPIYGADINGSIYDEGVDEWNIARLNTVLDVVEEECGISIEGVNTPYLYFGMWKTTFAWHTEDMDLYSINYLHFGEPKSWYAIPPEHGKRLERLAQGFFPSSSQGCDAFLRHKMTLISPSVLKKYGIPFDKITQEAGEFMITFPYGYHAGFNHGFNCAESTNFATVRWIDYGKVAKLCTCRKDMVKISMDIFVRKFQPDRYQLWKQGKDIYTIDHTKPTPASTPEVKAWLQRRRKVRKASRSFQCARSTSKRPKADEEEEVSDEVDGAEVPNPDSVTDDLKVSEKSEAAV
mABHD4 FP – ABHD4 (mouse) inhibition, primary FP screen; Q8VD66; purified mABHD4, FP-Rh probe fluorescence polarization; inhibition, % at 8.92 µM; 0.54% of 370,000 active; AID 720543;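 active means inhibition exceeding the mean over every tested compound plus 3 SD, cut at about 30% in these data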
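Test system: mouse ABHD4 enzyme, wild type. Reagent: FP-Rh fluorescent activity-based probe, added after compound pre-incubation. Timing: pre-incubation 45 min, probe exposure 60 min, at 25 °C. Technique: FP readout, ex 525 nm / em 598 nm. Benchmarks: high control S159A mutant with DMSO, low control median of compound wells.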
PRMT1 inh – inhibitors of human PRMT1. recombinant PRMT1, activity-based probe fluorescence polarization. inhibition, % at 2.79 µM. 1.3% of 370,000 active;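 active means inhibition above about 21% made by adding two undisclosed values, limit read from the data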
SIAE primary – inhibitors of human sialic acid acetylesterase SIAE | Q9HAT2 | SIAE FP-Rh probe binding, fluorescence polarization | inhibition, % at 9.66 µM | 0.69% of 370,000 active;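 active means inhibition above a cutoff: mean of compounds within the control limits plus 3 SD of those, cut at about 17% in these data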
HTRA1 inhibitor – blocks human HTRA1 serine peptidase; recombinant HTRA1, FP-rhodamine activity-based probe, fluorescence polarization; 0.5% of 340,000 active; inhibition, % at 5.96 µM; in the data active means inhibition above about 36%
HTRA1 conf – confirmation of human HTRA1 inhibitors; inhibition, % at 5.96 µM; shares compounds with HTRA1 inhibitor; recombinant HTRA1, FP-rhodamine activity-based probe, fluorescence polarization; AID 540248; 66% of 1,600 active;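 active means mean inhibition over three repeats above a set limit taken from the earlier primary screen, cut at about 37% in these data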;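 further: inhibitors block probe binding so polarization drops and inhibition rises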
PRMT1 inh conf – PRMT1 (human) inhibition, FP confirmation; shares compounds with PRMT1 inh; recombinant His-PRMT1, activity-based probe fluorescence polarization; inhibition, % at 2.79 µM; 42% of 3,300 active; AID 687036;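 active means mean inhibition across replicates above the hit cutoff derived for the earlier primary screen, cut at about 22% in these data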
mABHD4 conf – confirmation of mouse ABHD4 inhibitors | inhibition, % at 8.92 µM | shares compounds with mABHD4 FP | purified mABHD4, FP-Rh probe fluorescence polarization | 55% of 1,800 active;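 active means mean inhibition across replicates above the hit cutoff set in the primary screen, cut at about 30% in these data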
Of the large screens only hits and unclear results are named; the others gave an inactive call (follow-up assays come after a bar, where shown); ! = a repeat was not active.

COc1cccc(Nc2nc(-c3sc(C)nc3C)cs2)c1	none
CC(C)(C)NC(=S)Nc1ccc(Br)cc1	none
Cc1oc2c(O)c(O)ccc2c(=O)c1-c1ccccc1	GASC-1 inh inconclusive, mABHD4 FP 41, HTRA1 inhibitor 52 | HTRA1 conf 41 | mABHD4 conf inactive
Fc1ccc(-n2c(-c3ccc4ccccc4n3)n[nH]c2=S)cc1Cl	none
Oc1cccc(C=NCc2ccccc2)c1O	mABHD4 FP 45, PRMT1 inh 36, SIAE primary 18, HTRA1 inhibitor 55 | HTRA1 conf 62 | mABHD4 conf 43
COc1cc(/C=C2/C(=O)NN(c3ccc(Cl)c(Cl)c3)C2=O)cc([N+](=O)[O-])c1O	mABHD4 FP 60, PRMT1 inh 26, HTRA1 inhibitor 38 | HTRA1 conf 42 | PRMT1 inh conf inactive | mABHD4 conf 80
O=Cc1ccc([B-](F)(F)F)o1	none (no result: GASC-1 inh, HTRA1 inhibitor)
NC(=NCCCCCCN=C(N)/N=C(\N)Nc1ccc(Cl)cc1)/N=C(\N)Nc1ccc(Cl)cc1	mABHD4 FP 46!, HTRA1 inhibitor 42! | HTRA1 conf 45 | mABHD4 conf 40
O=C(O)c1ccc(N=Nc2c(O)ccc3ncccc23)cc1	mABHD4 FP 73, HTRA1 inhibitor 39 | HTRA1 conf inactive | mABHD4 conf 80
CCOC(=O)C1(c2ccccc2)CCCNC1=O (stereo not drawn)	none (no result: GASC-1 inh)
CC/C(=N\Nc1ccnc2cc(Cl)ccc12)c1ccc(O)cc1	none
Cc1c(Br)c(=O)oc2c(Br)c(O)c(O)cc12	mABHD4 FP 51, PRMT1 inh 29, HTRA1 inhibitor 64 | HTRA1 conf 83 | PRMT1 inh conf 35 | mABHD4 conf 53
CCCCCn1nnnc1C1c2ccccc2OCC(=O)N1Cc1ccco1 (stereo not drawn)	none (no result: GASC-1 inh, HTRA1 inhibitor)
CC1CCCC(C)N1/N=C/c1ccc(O)c(O)c1 (stereo not drawn)	mABHD4 FP 36, HTRA1 inhibitor 43 | HTRA1 conf inactive | mABHD4 conf inactive
CCn1c(-c2ccccc2)c[nH]c1=S	none
O=[N+]([O-])c1cc(S(=O)(=O)N2CCCC2)ccc1NN=C1CCCCC1	none
O=C(/C=C/c1ccc(O)c(O)c1)c1ccccc1O	mABHD4 FP 36, HTRA1 inhibitor 60 | HTRA1 conf 68 | mABHD4 conf inactive
COc1ccc(N=Cc2sc(O)c3ccccc23)cc1	none
COc1ccc(-c2ccc(C(=O)Nc3cccc(C(F)(F)F)c3)c3occc23)c(C)c1	none (no result: GASC-1 inh, HTRA1 inhibitor)
CC1(C(=O)NNC(=O)c2cccc([N+](=O)[O-])c2)CC1Br (stereo not drawn)	none (no result: GASC-1 inh)
COc1ccc(-c2cc(NC(=O)Cc3c[nH]c4ccccc34)ccc2Nc2cccnc2)c(OC)c1	none (no result: GASC-1 inh, HTRA1 inhibitor)
Oc1ccc(/C=N/Nc2ccnc3cc(Cl)ccc23)cc1O	mABHD4 FP 35, HTRA1 inhibitor 42 | HTRA1 conf 72 | mABHD4 conf 63
CC1=C(O)C(=O)C(c2c(C)cc(C)c(Br)c2C)=C(O)C1=O	mABHD4 FP 79, PRMT1 inh 25, HTRA1 inhibitor 84 (no result: GASC-1 inh) | HTRA1 conf 74 | PRMT1 inh conf 23 | mABHD4 conf 74
O=c1ccc2[n+]([O-])c3ccc(O)cc3oc-2c1	mABHD4 FP active, PRMT1 inh 119, HTRA1 inhibitor 141 (no result: SIAE primary) | HTRA1 conf active | PRMT1 inh conf 69 | mABHD4 conf active
CC(=O)c1c(C)[nH]c(C(=O)Nc2ccccc2C)c1C	none (no result: GASC-1 inh, HTRA1 inhibitor)
S=C(Nc1ccccc1I)OC1CCC12CCC(c1ccccc1)CC2 (stereo not drawn)	none (no result: GASC-1 inh, HTRA1 inhibitor)
CN(C)c1cccc(-c2cnc(N3CCC(C(N)=O)CC3)nc2)c1	none (no result: GASC-1 inh, HTRA1 inhibitor)
COc1ccccc1/C=C1\SC(=S)N(CCC(=O)Nc2ccc(C(=O)O)c(O)c2)C1=O	none
Nc1nc(-c2ccccc2)c(N=Nc2cccc3ccccc23)s1	mABHD4 FP 49, HTRA1 inhibitor 76 | HTRA1 conf 80 | mABHD4 conf 58
COCCNc1nc(NCCOC)c2sc(-c3ccccc3)cc2n1	none (no result: GASC-1 inh, HTRA1 inhibitor)
CC(C1SC(=S)NC1=O)C1SC(=S)NC1=O (stereo not drawn)	mABHD4 FP 46, PRMT1 inh 89, HTRA1 inhibitor 60 (no result: GASC-1 inh) | HTRA1 conf 47 | PRMT1 inh conf 51 | mABHD4 conf inactive
Oc1ccccc1N=Cc1c(O)ccc2ccccc12	mABHD4 FP 45, HTRA1 inhibitor 63 | HTRA1 conf 78 | mABHD4 conf 45
Oc1ccc(/C=N/Nc2cc(N3CCCC3)nc(N3CCCC3)n2)cc1O	mABHD4 FP 35, SIAE primary 22, HTRA1 inhibitor 58 | HTRA1 conf 140 | mABHD4 conf 40
Fc1cccc(Cl)c1CNc1ccc(N2CCCC2)cc1	mABHD4 FP 32, HTRA1 inhibitor 47 | HTRA1 conf inactive | mABHD4 conf 49
Cc1[nH]n2c(=O)cc(-c3ccc([N+](=O)[O-])cc3)nc2c1-c1ccccc1	mABHD4 FP 48, HTRA1 inhibitor 40 | HTRA1 conf 87 | mABHD4 conf 72
O=C(CCCN1C(=O)/C(=C\c2ccco2)SC1=S)Nc1ccc2ccccc2c1	none
Cc1oc2c(O)c(O)ccc2c(=O)c1-c1ccc(Cl)cc1	mABHD4 FP 41, HTRA1 inhibitor 69 | HTRA1 conf 91 | mABHD4 conf inactive
O=[N+]([O-])c1cc(C(F)(F)F)cc([N+](=O)[O-])c1NN=C1CCCCC1	mABHD4 FP 37, HTRA1 inhibitor 42 | HTRA1 conf inactive | mABHD4 conf inactive
C=C1c2cccc(O)c2C(O)=C2C(=O)[C@]3(O)C(O)=C(C(N)=O)C(=O)[C@@H](N(C)C)[C@@H]3[C@@H](O)[C@H]12	mABHD4 FP 79, PRMT1 inh 52, SIAE primary 69, HTRA1 inhibitor 53 | HTRA1 conf inactive | PRMT1 inh conf 26 | mABHD4 conf inactive
COc1ccc(N2CCN(CCCNC(=O)C3CCC(CNc4nc(=S)[nH]c5ccccc45)CC3)CC2)cc1 (stereo not drawn)	none
O=C(c1ccc(F)cc1Cl)N1CCC(Oc2cccnc2)CC1	none (no result: GASC-1 inh, HTRA1 inhibitor)
Nc1nc(-c2ccccc2)c(N=Nc2ccccc2Cl)s1	mABHD4 FP 46, HTRA1 inhibitor 73 | HTRA1 conf 115 | mABHD4 conf 76
CN1CCN(C2=C(Cl)C(=O)c3ccccc3C2=O)CC1	mABHD4 FP 37, HTRA1 inhibitor 50 (no result: GASC-1 inh) | HTRA1 conf 48 | mABHD4 conf 32
COc1ccc(C(=O)NNC(=O)c2ccc3ccccc3c2O)cc1	none
Cc1ccc([N+](=O)[O-])cc1NC(=S)NC(=O)C(C)(C)C	none
O=Cc1cc(N=Nc2ccccc2Cl)ccc1O	mABHD4 FP 30, HTRA1 inhibitor 38 | HTRA1 conf 54 | mABHD4 conf 35
COc1ccc(C(C(=O)NC2CCCC2)n2c(CSCCOc3ccccc3)nc3ccccc32)cc1 (stereo not drawn)	none (no result: GASC-1 inh, HTRA1 inhibitor)

Assay outcomes (PubChem)
